The target of assay [1] is T1, Fructose-1,6-bisphosphatase 1 (Homo sapiens, UniProt P09467).
T1 sequence (P09467 whole entry): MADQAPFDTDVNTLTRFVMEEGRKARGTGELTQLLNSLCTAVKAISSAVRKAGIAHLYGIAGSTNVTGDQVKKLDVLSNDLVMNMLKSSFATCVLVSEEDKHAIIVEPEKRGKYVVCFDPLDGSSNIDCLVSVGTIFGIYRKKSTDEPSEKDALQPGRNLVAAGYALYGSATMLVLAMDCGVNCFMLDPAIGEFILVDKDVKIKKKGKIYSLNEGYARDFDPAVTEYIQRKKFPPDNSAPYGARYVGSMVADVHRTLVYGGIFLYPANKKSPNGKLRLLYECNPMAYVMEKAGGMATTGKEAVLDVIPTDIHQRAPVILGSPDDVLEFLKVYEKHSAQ
In words: Inhibition of human FBase.

Assay [2] is described as follows: Inhibition of monkey FBase. On the set-up: species or system Macaca mulatta.
A short description of assay [3]: Antidiabetic activity in monkey hepatocytes assessed as inhibition of glucose production after 4 hrs. The settings on record: Macaca mulatta, Hepatocyte. It counts as functional, cell-based. The essentials: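 Monkey hepatocytes in phosphate buffered saline with 25 mM sodium bicarbonate, 25 mM HEPES, 1% BSA; compound preincubation only 2 min, then washed out and cells incubated 4 h with 10 mM lactate plus 1 mM pyruvate. Medium glucose measured by Glucose CII-test; IC50 reported as mean SD (n = 7).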

Assay [4] has as its system Cynomolgus monkey. In words: Antidiabetic activity in cynomolgus monkey assessed as decrease in blood glucose level at 20 mg/kg, po after 4 hrs. It counts as functional, organism-based. Set-up: dose 20 mg/kg. The settings on record: Macaca fascicularis. The essentials:
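Overnight-fasted cynomolgus monkeys (n = 7, 5–8 years old) dosed orally at 20 mg/kg in vehicle (50% PEG 400, 0.5% MC, 0.5% Tween 80) or vehicle alone; crossover in same animals with at least 2-week washout. Blood drawn predose and 1–12 h post-dose; plasma glucose read on i-STAT 300F analyser; mean S.E.M., paired t-test versus vehicle.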

The source made the active and inactive calls. The calls are words filed in the database; no cut-off is given here.

As a reminder, the IC50 is the midpoint of a concentration-inhibition curve. For `CCOC(=O)[C@H](C)NP(=O)(COc1ccc(C(=O)NC)c2c1-c1ncsc1C2)N[C@@H](C)C(=O)OCC`, the IC50 is 2 nM in assay [1], 19 nM in assay [2] and more than 100000 nM in assay [3].

With `CCOC(=O)CNP(=O)(COc1cc(C)c(C)c2c1-c1ncsc1C2)NCC(=O)OCC`, the IC50 in assay [1] amounted to 10 nM; in assay [2], 34 nM; in assay [3] it was 9400 nM.

Take `CCOC(=O)[C@H](C)NP(=O)(COc1cc(C)c(C)c2c1-c1ncsc1C2)N[C@@H](C)C(=O)OCC`: the IC50 in assay [1] was 10 nM; in assay [2] it was 34 nM; in assay [3], 6800 nM. Also, the outcome in assay [4] was Active.

On to `CCOC(=O)[C@H](C)NP(=O)(COc1ccc(C(=O)NCC(C)(C)C)c2c1-c1ncsc1C2)N[C@@H](C)C(=O)OCC`, for which the IC50 was 11 nM in assay [1], 31 nM in assay [2] and more than 100000 nM in assay [3].

Take `CCOC(=O)[C@H](C)NP(=O)(N[C@@H](C)C(=O)OCC)c1ccc(-c2nc(N)sc2CC(C)C)o1`: the IC50 in assay [1] was determined as 10 nM; in assay [2], 30 nM; in assay [3], 10000 nM.

As to `CCOC(=O)[C@H](C)NP(=O)(COc1ccc(CC)c2c1-c1ncsc1C2)N[C@@H](C)C(=O)OCC`, the IC50 in assay [1] was found to be 11 nM; in assay [2] it was 23 nM; in assay [3] it was 23000 nM.

Take `Cc1cc(OCP(=O)(N[C@@H](C)C(=O)OC(C)C)N[C@@H](C)C(=O)OC(C)C)c2c(c1C)Cc1scnc1-2`: the IC50 is 10 nM in assay [1], 34 nM in assay [2] and 9000 nM in assay [3].

Consider `CCOC(=O)[C@H](C)NP(=O)(COc1ccc(C(N)=O)c2c1-c1ncsc1C2)N[C@@H](C)C(=O)OCC`, for which the 50% inhibitory concentration (IC50) came out at 1 nM in assay [1], 22 nM in assay [2] and 94000 nM in assay [3].

For the molecule `CCOC(=O)[C@H](C)NP(=O)(COc1ccc(C)c2c1-c1ncsc1C2)N[C@@H](C)C(=O)OCC`, the values for the half-inhibitory concentration (IC50) in assay [1], in assay [2] and in assay [3] were 8 nM, 24 nM and 7400 nM, respectively.

The values are drawn from ChEMBL document CHEMBL1177665, “Discovery of potent and orally active tricyclic-based FBPase inhibitors” (Bioorg Med Chem, 2010).
